Results from ChEMBL document CHEMBL1151913, “Preparation of novel (Z)-4-ylidenebenzo[b]furo[3,2-d][1,3]oxazines and their biological activity” (2009).
The source made the active and inactive calls. The calls are words filed in the database; no cut-off is given here.

Assays:
Osteoblast = assay: Anti-osteoclastic bone resorption activity in ddY mouse calvarial osteoblasts assessed as inhibition of PGE2-stimulated resorption pit formation relative to 17-beta-estradiol; assay type: functional, cell-based
Procedure, shortened: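 Osteoclasts generated by 7-day coculture of preconfluent calvarial osteoblasts (1–2 day old ddY mice) with fresh bone marrow cells (5 week-old male ddY mice) on collagen-coated dish in α-MEM (pH 7.0), 10% FCS, 10 nM calcitriol, 1.0 μM PGE2; collagenase-released cells plated on dentin slices with 10 nM E2 or compounds, 2 days; pits counted after toluidine blue staining.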

MCF7 = assay: Growth inhibition of human MCF7 cells after 72 hrs by Alamar Blue assay; assay type: functional; conditions: MCF7, 72 h
Procedure, shortened: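 MCF-7 grown in E-MEM with 10% FCS and antibiotic-antimycotic; 1 × 10^4 cells/well seeded, 24 h at 37 °C, 5% CO2; medium replaced with drug-containing medium (final DMSO ≤0.25%) in triplicate wells, 72 h continuous exposure; alamarBlue added for further 3 h.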

MIA PaCa-2 = assay: Growth inhibition of human MIAPaCa2 cells after 72 hrs by Alamar Blue assay; assay type: functional; conditions: MIA PaCa-2, 72 h
Procedure, shortened: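 MIA PaCa-2 grown in D-MEM with 10% FCS and antibiotic-antimycotic; 1 × 10^4 cells/well seeded, 24 h at 37 °C, 5% CO2; medium replaced with drug-containing medium (final DMSO ≤0.25%) in triplicate wells, 72 h continuous exposure; alamarBlue added for further 3 h.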

Question: `CCN(CC)C(=O)/C=C/C=C1\OC(/C=C/c2ccccc2)=Nc2c1oc1ccc(Br)cc21` was tested. Which Activity (Osteoblast) did it give?
Answer: Its Activity is “inactive”.

Question: Which GI50 (MCF7) does the source give for `CCOC(=O)/C=C/C=C1\OC(/C=C(\Cl)c2ccc(Cl)cc2)=Nc2c1oc1ccc(Br)cc21` here?
Answer: Its GI50 is > 10 µM.

Question: And the GI50 (MIA PaCa-2)?
Answer: The GI50 was > 10 µM.

Question: How did the Activity (Osteoblast) turn out when `CCOC(=O)/C=C/C=C1\OC(/C=C/c2ccccc2)=Nc2c1oc1ccc(Br)cc21` was run?
Answer: The Activity was “Active”.

Question: Which results are given for `COc1cccc2c3c(oc12)/C(=C/C=O)OC(/C=C/C=C(/Cl)c1ccc(F)cc1)=N3`?
Answer: GI50 (MCF7): 7.14 µM; GI50 (MIA PaCa-2): > 10 µM

Question: With `C/C=C/C1=Nc2c(oc3ccc(Br)cc23)/C(=C/C=O)O1` as the molecule, how does the Activity (Osteoblast) read?
Answer: The Activity was “inactive”.

Question: How did the Activity (Osteoblast) turn out when `O=C(/C=C/C=C1\OC(/C=C/c2ccccc2)=Nc2c1oc1ccc(Br)cc21)N1CCOCC1` was run?
Answer: The Activity was “inactive”.

Question: `CCOP(=O)(OCC)/C(=C/C=C1\OC(/C=C/c2ccccc2)=Nc2c1oc1ccc(Br)cc21)c1ccc(Cl)cc1` was tested. Which Activity (Osteoblast) did it give?
Answer: Its Activity is “Active”.

Question: For `COc1ccc(CCNC(=O)/C=C/C=C2\OC(/C=C/c3ccccc3)=Nc3c2oc2ccc(Br)cc32)cc1OC`, which Activity (Osteoblast) is on record?
Answer: The Activity was “inactive”.

Question: Which GI50 (MCF7) does the source give for `O=c1[nH]cc(F)c(=O)[nH]1` [FLUOROURACIL] here?
Answer: Its GI50 is > 10 µM.

Question: And the GI50 (MIA PaCa-2)?
Answer: Its GI50 is > 10 µM.

Question: Which Activity (Osteoblast) does the source give for `O=C/C=C1\OC(/C=C/c2ccccc2)=Nc2c1oc1ccc(Br)cc21` here?
Answer: The Activity was “inactive”.

Question: Which results are given for `COc1cccc2c3c(oc12)/C(=C/C=C/C(=O)N1CCOCC1)OC(/C=C/c1ccccc1)=N3`?
Answer: GI50 (MCF7): > 10 µM; GI50 (MIA PaCa-2): 5.34 µM
